# In ChEMBL document CHEMBL3632543, “Structural Dissection of Crotalicidin, a Rattlesnake Venom Cathelicidin, Retrieves a Fragment with Antimicrobial and Antitumor Activity” (J Med Chem, 2015):
# Active and inactive are the calls of the source. The calls are words filed in the database; no cut-off is given here. Where a SMILES comes first, the peptide text is derived from it.
# Key:
# [1] = system: THP-1; assay: Cytotoxicity against human THP1 cells after 4 hrs by cell titer blue dye assay; type: functional, cell-based; details: for IC50: THP-1, 4 h
# In short: (§1)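 Tumor cells cultured in DMEM with 10% FBS, 37 °C, 5% CO2, kept at 10^5–10^6 cells/mL. About 60 000 cells mixed with 2-fold serial peptide dilutions (final 0.1–100 μM) in DMEM with 2% FBS for 30 min at 37 °C. About 10 000 treated cells per well then got Cell Titer Blue; fluorescence (ex 530, em 590 nm) read 4 and 24 h after dye addition. Viability relative to medium-only controls; triplicate.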
# [2] = system: THP-1; assay: Cytotoxicity against human THP1 cells after 24 hrs by cell titer blue dye assay; type: functional, cell-based; in short: as §1
# [3] = system: Staphylococcus aureus; assay: Antibacterial activity against Staphylococcus aureus ATCC 29213 by microdilution method; type: functional
# In short: (§2)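 Strains subcultured at least twice on sheep blood agar and incubated 24 h before testing; inoculum made by direct suspension in saline to 0.5 McFarland turbidity. MIC determined by broth microdilution in Mueller–Hinton broth following CLSI guidelines; gentamicin run as control antibiotic.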
# [4] = system: U-937; assay: Cytotoxicity against human U937 cells after 4 hrs by cell titer blue dye assay; type: functional, cell-based; details: for IC50: U-937, 4 h; in short: as §1
# [5] = system: Pseudomonas aeruginosa; assay: Antibacterial activity against Pseudomonas aeruginosa ATCC 27853 by microdilution method; type: functional; in short: as §2
# [6] = system: Acinetobacter baumannii; assay: Antibacterial activity against clinical isolate Acinetobacter baumannii by microdilution method; type: functional
# In short: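 A. baumannii clinical isolate subcultured at least twice on sheep blood agar, 24 h incubation before testing; saline suspension adjusted to 0.5 McFarland. Broth microdilution MIC in Mueller–Hinton broth per CLSI; gentamicin as control antibiotic.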
# [7] = system: HeLa S3; assay: Cytotoxicity against human HeLaS3 cells after 24 hrs by cell titer blue dye assay; type: functional, cell-based; in short: as §1
# [8] = Metabolic stability in human serum assessed as compound remaining at 1 mM after 24 hrs by LC-MS analysis; type: ADME, cell-free; details: read-out: Stability
# In short: (§3)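 Human serum combined with equal volume of 1 mM aqueous peptide stock, incubated 24 h at 37 °C with gentle swirling. Aliquots taken at 0, 1, 5, 10, 30, 120, 360 and 1440 min, quenched with 15% trichloroacetic acid for 30 min at 4 °C, and centrifuged to remove serum proteins. Remaining peptide followed by LC-MS.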
# [9] = Toxicity in human erythrocytes assessed as induction of hemolysis up to 400 uM incubated for 30 mins by microplate reader assay; type: cell-based, Erythrocyte; details: read-out: Activity
# In short: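 Fresh human blood collected in EDTA; erythrocytes washed three times in PBS. Mixed 1:1 with 2-fold serial peptide dilutions to final 4% (v/v) cells and 0.1–400 μM peptide. Incubated 30 min at 37 °C with gentle agitation, then centrifuged; supernatant A540 measured. Percent hemolysis scaled between untreated cells and 1% Triton X-100; triplicate.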
# [10] = system: Staphylococcus aureus; assay: Antibacterial activity against clinical isolate Staphylococcus aureus by microdilution method; type: functional; in short: as §2
# [11] = Cytotoxicity against human 1BR3G cells assessed as reduction of cell viability at 100 uM after 4 hrs by cell titer blue dye assay; type: cell-based
# In short: (§4)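 1BR3G human fibroblasts grown in DMEM with 10% FBS at 37 °C, 5% CO2; 5000 cells/well seeded for 24 h, then medium swapped for DMEM with 2% FBS holding 2-fold serial peptide dilutions (final 0.1–100 μM). After 30 min, Cell Titer Blue added; fluorescence (ex 530, em 590 nm) read 4 and 24 h after dye addition. Viability relative to 2% FBS medium-only controls; triplicate.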
# [12] = system: Escherichia coli; assay: Antibacterial activity against Escherichia coli ATCC 25922 by microdilution method; type: functional; in short: as §2
# [13] = system: Pseudomonas aeruginosa; assay: Antibacterial activity against clinical isolate Pseudomonas aeruginosa by microdilution method; type: functional; in short: as §2
# [14] = system: Escherichia coli; assay: Antibacterial activity against clinical isolate Escherichia coli by microdilution method; type: functional; in short: as §2
# [15] = system: Enterococcus faecalis; assay: Antibacterial activity against Enterococcus faecalis ATCC 29212 by microdilution method; type: functional; in short: as §2
# [16] = system: Enterococcus faecalis; assay: Antibacterial activity against clinical isolate Enterococcus faecalis by microdilution method; type: functional; in short: as §2
# [17] = system: Klebsiella pneumoniae; assay: Antibacterial activity against clinical isolate Klebsiella pneumoniae by microdilution method; type: functional; in short: as §2
# [18] = Cytotoxicity against human 1BR3G cells assessed as reduction of cell viability at 100 uM after 24 hrs by cell titer blue dye assay; type: cell-based; in short: as §4
# [19] = system: Streptococcus pyogenes; assay: Antibacterial activity against clinical isolate Streptococcus pyogenes by microdilution method; type: functional
# In short: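 S. pyogenes isolate subcultured twice on sheep blood agar, incubated 24 h, suspended in saline to 0.5 McFarland. MIC by CLSI broth microdilution in Mueller–Hinton broth supplemented with 5% lysed horse blood; gentamicin control.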
# [20] = system: U-937; assay: Cytotoxicity against human U937 cells after 24 hrs by cell titer blue dye assay; type: functional, cell-based; in short: as §1
# [21] = Half life in human serum at 1 mM incubated for 24 hrs by LC-MS analysis; type: ADME, cell-free; in short: as §3
# [22] = Cytotoxicity against human HeLaS3 cells after 4 hrs by cell titer blue dye assay; type: functional, cell-based; details: HeLa S3, 4 h; in short: as §1
# [23] = system: Jurkat E6.1; assay: Cytotoxicity against human Jurkat E6-1 cells after 24 hrs by cell titer blue dye assay; type: functional, cell-based
# In short: (§5)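 Suspension cells (~60 000) were mixed with 2-fold peptide dilutions (0.1–100 μM final) in DMEM/2% FBS, 30 min at 37 °C, 5% CO2. ~10 000 cells per well then received Cell Titer Blue. Resorufin fluorescence (ex 530/em 590 nm) was read at 4 and 24 h; viability relative to medium-only controls; triplicate.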
# [24] = system: Jurkat E6.1; assay: Cytotoxicity against human Jurkat E6-1 cells after 4 hrs by cell titer blue dye assay; type: functional, cell-based; in short: as §5
# [25] = system: HL-60; assay: Cytotoxicity against human HL60 cells after 4 hrs by cell titer blue dye assay; type: functional, cell-based; in short: as §5
# [26] = Drug degradation in human serum at 1 mM after 24 hrs by LC-MS analysis; type: ADME, cell-free; details: read-out: Drug degradation; in short: as §3
# [27] = system: HL-60; assay: Cytotoxicity against human HL60 cells after 24 hrs by cell titer blue dye assay; type: functional, cell-based; in short: as §5
# [28] = Toxicity in human erythrocytes assessed as induction of hemolysis at 100 uM incubated for 30 mins by microplate reader assay; type: cell-based, Erythrocyte; details: read-out: Activity
# In short: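 Fresh human blood erythrocytes, PBS-washed, were incubated as a 4% (v/v) final suspension with peptide (0.1–400 μM final) for 30 min at 37 °C with gentle agitation. After centrifugation, hemoglobin in the supernatant was read at A540. Percent hemolysis was calculated against 1% Triton X-100 (positive) and untreated cells; triplicate.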
# [29] = Cytotoxicity against human 1BR3G cells after 24 hrs by cell titer blue dye assay; type: cell-based
# In short: (§6)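 1BR3G fibroblasts grown in DMEM/10% FBS, seeded 5000 cells/well, incubated 24 h at 37 °C, then medium swapped for 2% FBS medium with 2-fold peptide dilutions (0.1–100 μM final). After 30 min, Cell Titer Blue dye was added; fluorescence (ex 530/em 590 nm) read 4 and 24 h later. Viability relative to untreated medium controls; triplicate.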
# [30] = Cytotoxicity against human 1BR3G cells after 4 hrs by cell titer blue dye assay; type: cell-based; in short: as §6
Compound,IC50 [1],Activity [2],MIC [3],IC50 [4],MIC [5],MIC [6],Activity [7],hemolysis at 0.5 h [9],MIC [10],Activity [11],MIC [12],MIC [13],MIC [14],MIC [15],MIC [16],MIC [17],MIC [19],Activity [20],half-life at 1000 µM [21],IC50 [22],further results
CC[C@H](C)[C@H](NC(=O)[C@H](CCCCN)NC(=O)[C@H](CCCCN)NC(=O)[C@H](CC(C)C)NC(=O)[C@H](CCCNC(=N)N)NC(=O)[C@H](CCCCN)NC(=O)[C@@H](N)CCCCN)C(=O)N[C@@H](Cc1ccccc1)C(=O)N[C@@H](CCCCN)C(=O)N[C@@H](CCCCN)C(=O)N1CCC[C@H]1C(=O)N[C@@H](CCSC)C(=O)N[C@H](C(=O)N[C@H](C(=O)NCC(=O)N[C@H](C(=O)N[C@H](C(=O)N[C@H](C(=O)N1CCC[C@H]1C(=O)N[C@@H](Cc1ccccc1)C(N)=O)[C@@H](C)CC)[C@H](C)O)C(C)C)[C@@H](C)CC)C(C)C,25 µM,Active,54 µM,6.25 µM,27 µM,1.7 µM,Active,7%,54 µM,20%,0.11 µM,27 µM,3.4 µM,54 µM,54 µM,3.4 µM,3.4 µM,Active,12.8 h,1 µM,"remaining at 24 h, 1000 µM [8]: 10%; Activity [18]: Non-toxic"
CC(C)[C@H](NC(=O)[C@H](CO)NC(=O)[C@H](CCCCN)NC(=O)[C@H](CCCCN)NC(=O)[C@@H](NC(=O)[C@H](CCCCN)NC(=O)[C@H](CCCCN)NC(=O)[C@H](Cc1ccccc1)NC(=O)[C@H](Cc1ccccc1)NC(=O)[C@H](CCCCN)NC(=O)[C@H](CCCCN)NC(=O)[C@H](Cc1ccccc1)NC(=O)[C@H](CCCNC(=N)N)NC(=O)[C@@H](N)CCCCN)C(C)C)C(N)=O (H-KRFKKFFKKVKKSV-NH2),,inactive,71 µM,,71 µM,71 µM,Active,7%,71 µM,20%,71 µM,71 µM,71 µM,71 µM,71 µM,71 µM,36 µM,inactive,0.35 h,> 10 µM,"Activity [1]: inactive; Activity [23]: inactive; Activity [24]: inactive; Activity [4]: inactive; Activity [25]: inactive; metabolised at 24 h, 1000 µM [26]: 100%; Activity [27]: inactive; Activity [18]: Non-toxic"
CC[C@H](C)[C@H](NC(=O)[C@H](CCCCN)NC(=O)[C@H](CCCCN)NC(=O)[C@H](CC(C)C)NC(=O)[C@H](CCCNC(=N)N)NC(=O)[C@H](CCCCN)NC(=O)[C@H](CCCCN)NC(=O)[C@@H](NC(=O)[C@H](CO)NC(=O)[C@H](CCCCN)NC(=O)[C@H](CCCCN)NC(=O)[C@@H](NC(=O)[C@H](CCCCN)NC(=O)[C@H](CCCCN)NC(=O)[C@H](Cc1ccccc1)NC(=O)[C@H](Cc1ccccc1)NC(=O)[C@H](CCCCN)NC(=O)[C@H](CCCCN)NC(=O)[C@H](Cc1ccccc1)NC(=O)[C@H](CCCNC(=N)N)NC(=O)[C@@H](N)CCCCN)C(C)C)C(C)C)C(=O)N[C@@H](Cc1ccccc1)C(=O)N[C@@H](CCCCN)C(=O)N[C@@H](CCCCN)C(=O)N1CCC[C@H]1C(=O)N[C@@H](CCSC)C(=O)N[C@H](C(=O)N[C@H](C(=O)NCC(=O)N[C@H](C(=O)N[C@H](C(=O)N[C@H](C(=O)N1CCC[C@H]1C(=O)N[C@@H](Cc1ccccc1)C(N)=O)[C@@H](C)CC)[C@H](C)O)C(C)C)[C@@H](C)CC)C(C)C,1.56 µM,Active,7.7 µM,< 1 µM,0.24 µM,3.8 µM,Active,33%,7.7 µM,,0.06 µM,3.8 µM,3.8 µM,7.7 µM,31 µM,1.9 µM,3.8 µM,Active,1.18 h,< 1 µM,"hemolysis at 0.5 h, 100 µM [28]: 7%; Activity [23]: Active; IC50 ([24]; Jurkat E6.1, 4 h): > 12.5 µM; Activity [29]: Toxic; IC50 ([25]; HL-60, 4 h): > 12.5 µM; IC50 [30]: 6.25 µM; Activity [27]: Active"
GENTAMICIN,,,0.5 µM,,2.1 µM,17 µM,,,0.5 µM,,1 µM,17 µM,34 µM,17 µM,34 µM,4.2 µM,17 µM,,,,
